# Source: ChEMBL document CHEMBL1123379, “Cardiotonic agents. 2. Synthesis and structure-activity relationships in a new class of 6-, 7-, and 8-pyridyl-2(1H)-quinolone derivatives” (1986)
# What was measured:
# Cavia porcellus [1] = species: Cavia porcellus; assay: Intrinsic activity calculated as the ratio of the maximum response to the compound to the maximum response to isoprenaline.; format: functional
# Cavia porcellus [2] = species: Cavia porcellus; assay: Positive inotropic effect in isolated left guinea pig atria.; format: functional; details: read-out: ED50 (the source's name)
# Outline: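 Isolated left atria from guinea pigs of either sex (300–800 g), reserpine-pretreated (5 mg/kg ip) 24 h before death. Atria paced electrically at 2.5 Hz, 5 ms square pulses, voltage 50% above threshold; bath contained phentolamine 3.15×10^-4 mM. Isoprenaline dose-response curve run first to validate each preparation. Positive inotropy from dose-response curves; ED50 (mol·L⁻¹, dose giving 50% of maximum effect) by Ariens–Van Rossum method.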
SMILES,EC50 (Cavia porcellus [2]) [µM],Intrinsic activity (Cavia porcellus [1])
O=C1CCc2cc(-c3ccccn3)ccc2N1,2.55,0.29
O=c1ccc2cc(-c3cccnc3)ccc2n1CCN1CCOCC1,22,0.58
Oc1ccc2cc(-c3ccccn3)cc(O)c2n1,19,0.51
c1cncc(-c2ccc3nc(OCCN4CCOCC4)ccc3c2)c1,15,0.23
O=C1CCc2cc(-c3ccncc3)ccc2N1,14,0.56
O=C1CCc2cc(-c3cccnc3)ccc2N1,1.3,0.67
Oc1ccc2cc(-c3ccncc3)ccc2n1,2.5,0.45
Oc1ccc2cc(-c3ccccn3)ccc2n1,15,0.67
Nc1cc(Cl)c2nc(O)ccc2c1,100,0.54
COc1cc(-c2ccccn2)cc2c1NC(=O)CC2,6.4,0.71
Oc1ccc2cc(-c3ccccn3)cc(Cl)c2n1,2.05,0.75
Cc1cc(C)c(-c2ccc3nc(O)ccc3c2)c(C)n1,1.05,0.38
CC(C)NCC(O)c1ccc(O)c(O)c1 (configuration not stated) [ISOPROTERENOL],–,1
Cc1[nH]c(=O)c(C#N)cc1-c1ccncc1 [MILRINONE],14,0.67

# Second part, led by results:
EC50 (Cavia porcellus [2]) [µM],SMILES,Intrinsic activity (Cavia porcellus [1])
8.3,Oc1ccc2ccc(-c3cccnc3)cc2n1,0.67
5,COc1cc(-c2ccncc2)cc2ccc(O)nc12,0.88
6.5,COc1cc(-c2cccnc2)cc2ccc(O)nc12,0.57
6.5,COc1cc(-c2ccncc2)cc2c1NC(=O)CC2,0.68
0.38,Oc1ccc2cc(-c3ccncc3)cc(Cl)c2n1,0.78
0.52,Oc1ccc2cc(-c3cccnc3)ccc2n1,0.67
16,COc1cc(-c2cccnc2)cc2c(C)cc(O)nc12,0.81
140,Oc1ccc2cccc(-c3cccnc3)c2n1,0.41
9.2,COc1cc(-c2ccccn2)cc2ccc(O)nc12,0.72
34,COc1cc(-c2cccnc2)cc2c1NC(=O)CC2,0.68
0.28,Oc1ccc2cc(-c3cccnc3)cc(Cl)c2n1,0.68
110,Cn1c(=O)ccc2cc(-c3cccnc3)ccc21,0.33
4.85,COc1cc(-c2ccccn2)cc2c(C)cc(O)nc12,0.74
7,COc1cc(-c2ccncc2)cc2c(C)cc(O)nc12,0.5
0.75,Oc1ccc2cc(-c3cccnc3)cc(O)c2n1,0.72
